Laboratory results taken from ChEMBL document CHEMBL4017487, “Design and Synthesis of γ- and δ-Lactam M1 Positive Allosteric Modulators (PAMs): Convulsion and Cholinergic Toxicity of an M1-Selective PAM with Weak Agonist Activity” (J Med Chem, 2017).

Columns and labels:
Rattus norvegicus [1] = assay: Toxicity in rat assessed as unbound Cmax in brain required to show convulsions at 45 mg/kg, po administered as single dose; format: organism-based; details: in vivo
[2] = biological target: Muscarinic acetylcholine receptor M3 (Homo sapiens, UniProt P20309); assay: Positive allosteric modulation of human muscarinic acetylcholine receptor M3 expressed in CHO cells assessed as increase in acetylcholine-induced calcium mobilization up to 10 uM preincubated for 10 mins followed by acetylcholine addition by Fluo-8-AM dye based FLIPR assay; format: cell-based
Sequence of Muscarinic acetylcholine receptor M3 (P20309 whole entry): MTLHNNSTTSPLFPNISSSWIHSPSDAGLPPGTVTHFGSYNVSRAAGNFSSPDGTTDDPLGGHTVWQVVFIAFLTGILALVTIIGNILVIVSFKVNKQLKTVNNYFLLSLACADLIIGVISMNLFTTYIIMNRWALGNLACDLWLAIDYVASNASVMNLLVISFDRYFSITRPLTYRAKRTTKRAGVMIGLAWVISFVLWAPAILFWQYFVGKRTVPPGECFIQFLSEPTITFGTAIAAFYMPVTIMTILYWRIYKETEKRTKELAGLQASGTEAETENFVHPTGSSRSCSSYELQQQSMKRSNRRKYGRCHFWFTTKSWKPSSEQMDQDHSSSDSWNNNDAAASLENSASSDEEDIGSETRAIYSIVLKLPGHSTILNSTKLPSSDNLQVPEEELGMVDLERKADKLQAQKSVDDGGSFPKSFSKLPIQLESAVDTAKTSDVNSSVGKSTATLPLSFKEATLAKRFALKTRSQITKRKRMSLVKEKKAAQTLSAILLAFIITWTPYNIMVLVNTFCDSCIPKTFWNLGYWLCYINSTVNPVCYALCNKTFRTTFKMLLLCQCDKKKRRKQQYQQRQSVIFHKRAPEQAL
How it was run: (§1)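 Recombinant functional human M2–M5 assays, each run in agonist and PAM modes at concentrations up to 10 μM.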

Brain [3] = assay: Unbound brain concentration in scopolamine-induced memory impairment Wistar rat model at 0.32 mg/kg, sc measured at 1.25 hrs post dose by LC-MS/MS analysis; details: in vivo
[4] = Ratio of unbound AUC in iv or po dosed mouse brain to plasma; format: ADME, organism-based
Canis familiaris [5] = assay: Toxicity in dog assessed as unbound Cmax in brain required to show convulsions at 15 mg/kg, po administered as single dose using spray dried dispersion formulation; format: organism-based, Canis lupus familiaris; details: in vivo
Canis familiaris [6] = assay: Toxicity in dog assessed as unbound Cmax in plasma required to show convulsions at 15 mg/kg, po administered as single dose using spray dried dispersion formulation; format: organism-based, Canis lupus familiaris; details: in vivo
[7] = biological target: T1, Muscarinic acetylcholine receptor M2 (Homo sapiens, UniProt P08172); assay: Agonist activity at human muscarinic acetylcholine receptor M2 expressed in CHO cells assessed as increase in cAMP accumulation after 2 hrs by cAMP-Glo assay; format: cell-based; how it was run: as §1
T1 sequence (P08172 whole entry): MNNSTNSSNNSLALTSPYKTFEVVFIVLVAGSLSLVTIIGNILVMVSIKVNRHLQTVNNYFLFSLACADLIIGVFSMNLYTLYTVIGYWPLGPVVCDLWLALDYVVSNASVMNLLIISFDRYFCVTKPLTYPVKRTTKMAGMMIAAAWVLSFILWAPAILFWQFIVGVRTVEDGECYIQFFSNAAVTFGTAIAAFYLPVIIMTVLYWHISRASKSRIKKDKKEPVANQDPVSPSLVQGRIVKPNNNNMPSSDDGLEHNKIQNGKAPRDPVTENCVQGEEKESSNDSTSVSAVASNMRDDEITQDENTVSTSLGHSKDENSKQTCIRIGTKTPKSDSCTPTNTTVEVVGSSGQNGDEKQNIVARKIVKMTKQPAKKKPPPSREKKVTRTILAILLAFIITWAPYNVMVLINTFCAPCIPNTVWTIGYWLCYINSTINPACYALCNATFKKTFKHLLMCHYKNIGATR

[8] = Cholinergic toxicity in po dosed rat administered as single dose after 1 to 1.5 hrs post dose; format: organism-based; details: in vivo
How it was run: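 Rat single oral dose escalation, 3/sex/dose. 1 and 5 mg/kg as a 0.5% methylcellulose suspension; 15 and 45 mg/kg as a nanosuspension (1.25% w/v hydroxypropyl cellulose SL, 0.05% docusate sodium in water).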

[9] = Oral bioavailability in rat at 2 mg/kg administered as single dose; format: ADME, organism-based; details: in vivo
Rattus norvegicus [10] = assay: Unbound Cmax in rat plasma at 5 mg/kg, po administered as single dose; format: ADME, organism-based; details: in vivo
How it was run: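 Rats (3/sex/dose) dosed orally once, 1 or 5 mg/kg as a 0.5% methylcellulose suspension.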

[11] = Half life in rat at 2 mg/kg, po administered as single dose; format: ADME, organism-based; details: in vivo
How it was run: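 Rat, single oral dose of 2 mg/kg given as a suspension in 0.5% methylcellulose. Half-life taken after the oral dose.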

Brain [12] = assay: Unbound brain concentration in amphetamine-induced hyperlocomotion C57BL/6 mouse at 0.3 mg/kg, sc measured after 1 hr by LC-MS/MS analysis; format: ADME, organism-based; details: in vivo
How it was run: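 Satellite group of C57BL/6 mice from the amphetamine-stimulated locomotor study, N = 2/dose at 0.32, 1 and 3.2 mg/kg. Dosed sc as a solution in 10/90 Cremophor/water. Unbound plasma and brain concentrations measured at T = 1 h.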

[13] = Oral bioavailability in dog at 0.5 mg/kg administered as single dose; format: ADME, organism-based, Canis lupus familiaris; details: in vivo
[14] = biological target: T2, Muscarinic acetylcholine receptor M1 (Homo sapiens, UniProt P11229); assay: Positive allosteric modulation of human muscarinic acetylcholine receptor M1 expressed in CHO cells assessed as increase in acetylcholine-induced calcium mobilization preincubated for 10 mins followed by acetylcholine addition by Fluo-8-AM dye based FLIPR assay; format: ADME, cell-based
T2 sequence (P11229 whole entry): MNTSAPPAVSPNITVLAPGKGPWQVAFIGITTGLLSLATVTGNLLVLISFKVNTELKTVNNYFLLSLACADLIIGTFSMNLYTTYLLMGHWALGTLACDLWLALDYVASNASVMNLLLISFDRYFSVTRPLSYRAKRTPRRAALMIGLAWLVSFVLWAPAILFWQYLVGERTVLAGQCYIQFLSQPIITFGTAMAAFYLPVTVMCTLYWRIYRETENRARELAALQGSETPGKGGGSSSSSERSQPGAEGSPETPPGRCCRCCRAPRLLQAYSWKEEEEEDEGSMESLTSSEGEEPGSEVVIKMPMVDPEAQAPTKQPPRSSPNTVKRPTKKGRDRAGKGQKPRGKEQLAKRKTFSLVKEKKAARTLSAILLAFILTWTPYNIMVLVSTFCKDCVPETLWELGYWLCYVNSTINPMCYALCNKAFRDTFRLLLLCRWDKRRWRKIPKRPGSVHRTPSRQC
How it was run: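 M1 potentiation (PAM) format: calcium mobilization read on a FLIPR plate reader with an EC20 concentration of ACh present. EC50 is the geometric mean of at least three experiments.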

Canis familiaris [15] = assay: Cholinergic toxicity in dog assessed as transient salivation at 5 mg/kg, po administered as single dose using spray dried dispersion formulation after 1 to 4 hrs; format: organism-based, Canis lupus familiaris; details: in vivo
How it was run: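 Dog single oral dose escalation: 1/sex at 5 mg/kg for each formulation; 1 female at 15 mg/kg. Spray-dried dispersion: 23% drug loading with 0.5% methylcellulose and 100 mM citrate buffer. Clinical signs timed in approximate hours postdose; unbound plasma Cmax.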

Rattus norvegicus [16] = assay: Unbound Cmax in rat plasma at 45 mg/kg, po administered as single dose; format: ADME, organism-based; details: in vivo
[17] = Ratio of unbound AUC in dog brain to plasma at 0.5 mg/kg, po or 0.1 mg/kg, iv administered as single bolus dose; format: ADME, organism-based, Canis lupus familiaris
Rattus norvegicus [18] = assay: Toxicity in rat assessed as unbound plasma concentration required for convulsions at 45 mg/kg, po administered as single dose after 1 to 6 hrs; format: organism-based; details: in vivo

Cc1cc2c(cc1Cc1ccc(-c3cocn3)cc1)C(=O)N([C@H]1CCOC[C@@H]1O)C2
fCmax (Rattus norvegicus [1]): 440 nM
Activity [2]: Not Active
Drug uptake(free) (Brain [3]): 3.2 nM
Kp uu [4]: 0.3
fCmax (Canis familiaris [5]): 320 nM
fCmax (Canis familiaris [6]): 1070 nM
EC50 [7]: > 10 µM
NOAEL [8]: 15 mg/kg
bioavailability [9]: 91%
fCmax (Rattus norvegicus [10]): 313 nM
half-life [11]: 6.7 h
Drug uptake(free) (Brain [12]): 3.8 nM
bioavailability [13]: 65%
EC50 [14]: 0.047 µM
Activity (Canis familiaris [15]): Toxic
fCmax (Rattus norvegicus [16]): 2.31 to 3.83 µM
Kp uu [17]: 0.3
Cp(f) (Rattus norvegicus [18]): 2.31 µM
